Experiments:
[1] = Drug level in liver in rat at 10 mg/kg measured after 6 hrs; type: ADME, organism-based; parameters: dose 10 mg/kg; conditions: read-out: Drug uptake
Procedure, shortened: (§1)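 Rats were given a single 10 mg/kg dose. Plasma exposure (AUC, Cmax) was determined, and drug concentrations in plasma, brain and liver were measured at 6 h post-dose. The liver/plasma ratio was taken from the 6 h levels.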

[2] = Cmax in rat at 10 mg/kg; type: ADME, organism-based; parameters: dose 10 mg/kg; conditions: in vivo; procedure, shortened: as §1
[3] = Plasma concentration in rat at 10 mg/kg measured after 6 hrs; type: ADME, organism-based; parameters: dose 10 mg/kg; procedure, shortened: as §1
[4] = target: T1, Acyl-CoA desaturase 1 (Rattus norvegicus, UniProt P07308); assay: Inhibition of rat SCD1 by rat microsomal assay
T1 sequence (P07308 whole entry): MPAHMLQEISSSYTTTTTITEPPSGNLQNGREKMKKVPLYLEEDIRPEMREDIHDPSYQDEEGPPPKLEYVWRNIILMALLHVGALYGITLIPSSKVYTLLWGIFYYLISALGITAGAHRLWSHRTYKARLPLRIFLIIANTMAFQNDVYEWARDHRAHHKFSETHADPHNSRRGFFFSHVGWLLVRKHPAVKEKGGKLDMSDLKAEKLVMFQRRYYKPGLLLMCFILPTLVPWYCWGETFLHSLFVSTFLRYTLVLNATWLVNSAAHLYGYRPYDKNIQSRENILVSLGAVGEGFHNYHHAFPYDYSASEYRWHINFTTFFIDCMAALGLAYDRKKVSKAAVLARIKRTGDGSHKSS
Procedure, shortened: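 Microsomal desaturase activity was measured in 100 mM Tris HCl pH 7.3 with 2 mM NADH and [9,10-3H]stearoyl-CoA for 15 min at room temperature. The reaction was stopped on ice with trichloroacetic acid, then passed through activated charcoal, and tritium in the filtrate was counted. Compounds were tested in 2% DMSO final. Percent inhibition = (total−sample)/(total−blank)×100, with the blank set by 10⁻⁴ M of a standard inhibitor.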

[5] = test system: Rattus norvegicus; assay: AUC in rat at 10 mg/kg; type: ADME, organism-based, Plasma; parameters: dose 10 mg/kg; conditions: in vivo; procedure, shortened: as §1
[6] = Ratio of drug level in liver to plasma of rat at 10 mg/kg measured after 6 hrs; type: ADME, organism-based; parameters: dose 10 mg/kg; procedure, shortened: as §1

Structure (SMILES) | concentration at 6 h [1] [ng/g] | Cmax [2] [ng/g] | concentration at 6 h [3] [ng/g] | IC50 [4] [nM] | AUC [5] [ng·h/g] | Kp at 6 h [6]
CCc1ccc(CN2CCC3(CCN(C(=O)CNC(C)=O)CC3)Oc3ccccc32)cc1 | < 100 | 579 | 19 | 57 | 1288 | –
CC(C)(C)c1ccc(CN2CCC3(CCN(C(=O)CNC(=O)c4cccnc4)CC3)Oc3ccccc32)cc1 | 232 | 169 | 18 | 1500 | 341 | 13
O=C(NCCC1CC1)c1ccc(N2CCC3(CC2)CCN(Cc2cccc(C(F)(F)F)c2)c2ccccc2O3)nn1 | < 10 | 209 | – | 4 | 105 | –
CC(=O)NCC(=O)N1CCC2(CC1)CCN(CCc1ccc(C(C)C)cc1)c1ccccc1O2 | 1660 | 875 | 100 | 42 | 2608 | 17
NC(=O)c1cnc(N2CCC3(CC2)CCN(Cc2cccc(C(F)(F)F)c2)c2ccccc2O3)s1 | < 10 | 45 | – | 3 | 58 | –

From ChEMBL document CHEMBL2311288, “Discovery of liver-targeted inhibitors of stearoyl-CoA desaturase (SCD1)” (Bioorg Med Chem Lett, 2013)
